Experiment [1] concerns the target Aurora kinase B (Homo sapiens) (UniProt Q96GD4). Nature of the experiment: Binding affinity to wild-type human partial length AURKB (D25 to A303 residues) expressed in mammalian expression system assessed as residual binding level at 1 uM by Kinomescan method relative to control. In short, it runs like this: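 KinomeScan, an active site-directed competition binding panel of 468 kinases. The test compound was at 1 μM. The readout is remaining kinase binding as a percentage of the DMSO control. Scores above 35% were treated as weak binding and not listed.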

In experiment [2] the target is Activin receptor type-2A (Homo sapiens) (UniProt P27037). In words: Binding affinity to wild-type human ACVR2A (V171 to T499 residues) expressed in bacterial expression system assessed as residual binding level at 1 uM by Kinomescan method relative to control. In short, it runs like this: (§1)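 Active-site-directed KinomeScan competition binding panel covering 468 kinases, compound tested at 1 μM. Each readout is the kinase signal remaining with compound, expressed as a percentage of the DMSO control. […]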

Experiment [3] concerns the target Calcium/calmodulin-dependent protein kinase type II subunit delta (Homo sapiens) (UniProt Q13557). Nature of the experiment: Binding affinity to wild-type human partial length CAMK2D (M1 to E329 residues) expressed in bacterial expression system assessed as residual binding level at 1 uM by Kinomescan method relative to control.
The target in experiment [4] is Serine/threonine-protein kinase D2 (Homo sapiens) (UniProt Q9BZL6). Nature of the experiment: Binding affinity to wild-type human partial length PRKD2 (A519 to E838 residues) expressed in bacterial expression system assessed as residual binding level at 1 uM by Kinomescan method relative to control. In short, it runs like this:
(§2)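 Active-site-directed competition binding panel of 468 kinases (KinomeScan), compound at 1 μM. The read-out is kinase remaining bound, given as a percentage of the DMSO control. […]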

In experiment [5] the target is Ephrin type-A receptor 7 (Homo sapiens) (UniProt Q15375). Nature of the experiment: Binding affinity to wild-type human partial length EPHA7 (Y608 to S912 residues) expressed in bacterial expression system assessed as residual binding level at 1 uM by Kinomescan method relative to control.
In experiment [6] the target is Inhibitor of nuclear factor kappa-B kinase subunit beta (Homo sapiens) (UniProt O14920). In words: Binding affinity to wild-type human full length IKK-beta (M1 to S756 residues) expressed in mammalian expression system assessed as residual binding level at 1 uM by Kinomescan method relative to control. The method, boiled down:
as §1

Experiment [7] deals with Mitogen-activated protein kinase 13 (Homo sapiens) (UniProt O15264). In words: Binding affinity to wild-type human full length p38-delta (M1 to L365 residues) expressed in bacterial expression system assessed as residual binding level at 1 uM by Kinomescan method relative to control.
Mitogen-activated protein kinase 13 (Homo sapiens), sequence (O15264 whole entry, the tested form may be a part): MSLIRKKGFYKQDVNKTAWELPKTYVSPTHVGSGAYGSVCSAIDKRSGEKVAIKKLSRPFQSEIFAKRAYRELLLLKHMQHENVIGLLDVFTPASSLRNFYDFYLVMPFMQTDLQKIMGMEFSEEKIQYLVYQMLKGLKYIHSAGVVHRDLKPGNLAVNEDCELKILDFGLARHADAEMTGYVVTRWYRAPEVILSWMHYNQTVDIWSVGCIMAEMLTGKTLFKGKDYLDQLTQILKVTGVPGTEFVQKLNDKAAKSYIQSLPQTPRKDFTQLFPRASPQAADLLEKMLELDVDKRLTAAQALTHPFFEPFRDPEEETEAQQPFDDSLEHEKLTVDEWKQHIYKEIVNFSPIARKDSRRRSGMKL
Experiment [8] deals with Serine/threonine-protein kinase PLK2 (Homo sapiens) (UniProt Q9NYY3). Nature of the experiment: Binding affinity to wild-type human partial length PLK2 (H58 to F354 residues) expressed in mammalian expression system assessed as residual binding level at 1 uM by Kinomescan method relative to control.
The target in experiment [9] is Myosin light chain kinase (Homo sapiens) (UniProt Q32MK0). Nature of the experiment: Binding affinity to wild-type human partial length MLCK (D488 to K800 residues) expressed in bacterial expression system assessed as residual binding level at 1 uM by Kinomescan method relative to control.
For experiment [10], the target named is Serine/threonine-protein kinase 17A (Homo sapiens) (UniProt Q9UEE5). In words: Binding affinity to wild-type human partial length DRAK1 (R32 to E363 residues) expressed in bacterial expression system assessed as residual binding level at 1 uM by Kinomescan method relative to control.
Serine/threonine-protein kinase 17A (Homo sapiens), sequence (Q9UEE5 whole entry, the tested form may be a part): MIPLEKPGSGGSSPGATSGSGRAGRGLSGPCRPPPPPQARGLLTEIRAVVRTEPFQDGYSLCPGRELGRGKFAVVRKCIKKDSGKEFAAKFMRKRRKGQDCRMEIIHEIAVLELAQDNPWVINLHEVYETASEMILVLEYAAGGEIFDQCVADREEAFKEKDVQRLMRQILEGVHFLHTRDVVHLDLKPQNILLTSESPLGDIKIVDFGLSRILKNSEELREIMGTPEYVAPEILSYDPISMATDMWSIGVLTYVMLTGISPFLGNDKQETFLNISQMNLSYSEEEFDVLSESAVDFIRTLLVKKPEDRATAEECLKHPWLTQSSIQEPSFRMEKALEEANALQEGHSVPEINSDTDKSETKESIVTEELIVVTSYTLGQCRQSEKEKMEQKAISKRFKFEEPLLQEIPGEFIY
Experiment [11] concerns the target Vascular endothelial growth factor receptor 1 (Homo sapiens) (UniProt P17948). Nature of the experiment: Binding affinity to wild-type human partial length FLT1 (R781 to F1239 residues) expressed in bacterial expression system assessed as residual binding level at 1 uM by Kinomescan method relative to control.
Experiment [12] deals with Serine/threonine-protein kinase Nek11 (Homo sapiens) (UniProt Q8NG66). Nature of the experiment: Binding affinity to wild-type human partial length NEK11 (M1 to E313 residues) expressed in mammalian expression system assessed as residual binding level at 1 uM by Kinomescan method relative to control. In short, it runs like this: as §2
Experiment [13] deals with Serine/threonine-protein kinase DCLK3 (Homo sapiens) (UniProt Q9C098). Nature of the experiment: Binding affinity to wild-type human partial length DCAMKL3 (E140 to V628 residues) expressed in bacterial expression system assessed as residual binding level at 1 uM by Kinomescan method relative to control.
For experiment [14], the system named is Epidermal growth factor receptor (Homo sapiens), P00533 [L858R]. Nature of the experiment: Binding affinity to human partial length EGFR L858R mutant (R669 to V1011 residues) expressed in bacterial expression system assessed as residual binding level at 1 uM by Kinomescan method relative to control. The method, boiled down: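 KinomeScan active site-directed competition binding panel (468 kinases), compound tested at 1 μM. Result expressed as remaining kinase signal versus DMSO control (percent of control).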

In experiment [15] the target is Insulin receptor-related protein (Homo sapiens) (UniProt P14616). In words: Binding affinity to wild-type human partial length INSRR (R950 to E1278 residues) expressed in bacterial expression system assessed as residual binding level at 1 uM by Kinomescan method relative to control.
Insulin receptor-related protein (Homo sapiens), sequence (P14616 27-742 limits assumed): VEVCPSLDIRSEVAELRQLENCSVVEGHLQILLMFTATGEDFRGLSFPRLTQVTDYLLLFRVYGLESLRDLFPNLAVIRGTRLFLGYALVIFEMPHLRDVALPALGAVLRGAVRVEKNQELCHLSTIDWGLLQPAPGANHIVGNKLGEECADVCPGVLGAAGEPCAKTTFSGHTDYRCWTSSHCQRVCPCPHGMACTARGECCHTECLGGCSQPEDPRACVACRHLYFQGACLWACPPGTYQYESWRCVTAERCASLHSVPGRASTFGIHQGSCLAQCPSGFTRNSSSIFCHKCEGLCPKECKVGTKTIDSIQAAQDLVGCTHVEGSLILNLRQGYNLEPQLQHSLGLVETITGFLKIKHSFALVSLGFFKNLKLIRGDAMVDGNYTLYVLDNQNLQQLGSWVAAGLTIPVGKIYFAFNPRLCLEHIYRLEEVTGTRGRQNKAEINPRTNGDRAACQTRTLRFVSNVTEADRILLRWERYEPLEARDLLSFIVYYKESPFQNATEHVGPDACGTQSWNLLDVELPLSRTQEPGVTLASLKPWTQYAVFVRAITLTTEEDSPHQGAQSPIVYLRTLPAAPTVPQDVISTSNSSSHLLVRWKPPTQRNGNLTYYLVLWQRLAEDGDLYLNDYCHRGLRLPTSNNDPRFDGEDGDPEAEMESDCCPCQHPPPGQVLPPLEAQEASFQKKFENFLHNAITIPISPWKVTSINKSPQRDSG
Insulin receptor-related protein (Homo sapiens), sequence (P14616 747-1297 limits assumed): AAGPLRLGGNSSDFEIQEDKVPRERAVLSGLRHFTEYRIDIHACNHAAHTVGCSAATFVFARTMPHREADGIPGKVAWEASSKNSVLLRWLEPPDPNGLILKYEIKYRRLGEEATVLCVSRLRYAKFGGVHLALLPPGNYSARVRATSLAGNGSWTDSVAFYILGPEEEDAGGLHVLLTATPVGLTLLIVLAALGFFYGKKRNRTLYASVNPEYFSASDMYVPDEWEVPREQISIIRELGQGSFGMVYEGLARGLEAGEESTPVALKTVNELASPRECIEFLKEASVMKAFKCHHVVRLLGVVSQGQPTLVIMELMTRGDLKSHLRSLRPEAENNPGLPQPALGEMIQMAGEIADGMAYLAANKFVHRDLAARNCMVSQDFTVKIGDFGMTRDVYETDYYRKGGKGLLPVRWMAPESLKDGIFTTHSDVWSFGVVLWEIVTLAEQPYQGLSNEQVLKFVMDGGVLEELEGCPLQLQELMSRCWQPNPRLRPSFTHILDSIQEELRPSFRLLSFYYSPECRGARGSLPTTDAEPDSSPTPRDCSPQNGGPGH
For experiment [16], the target named is Serine/threonine-protein kinase 35 (Homo sapiens) (UniProt Q8TDR2). In words: Binding affinity to wild-type human partial length STK35 (G182 to A534 residues) expressed in bacterial expression system assessed as residual binding level at 1 uM by Kinomescan method relative to control.
For experiment [17], the target named is Tyrosine-protein kinase FRK (Homo sapiens) (UniProt P42685). In words: Binding affinity to wild-type human partial length FRK (A215 to F503 residues) expressed in bacterial expression system assessed as residual binding level at 1 uM by Kinomescan method relative to control. The method, boiled down: as §2
In experiment [18] the target is Ribosomal protein S6 kinase alpha-3 (Homo sapiens) (UniProt P51812). In words: Binding affinity to wild-type human partial length C-terminal RSK2 kinase domain 2 (V402 to S715 residues) expressed in mammalian expression system assessed as residual binding level at 1 uM by Kinomescan method relative to control.
Ribosomal protein S6 kinase alpha-3 (Homo sapiens), sequence (P51812 whole entry, the tested form may be a part): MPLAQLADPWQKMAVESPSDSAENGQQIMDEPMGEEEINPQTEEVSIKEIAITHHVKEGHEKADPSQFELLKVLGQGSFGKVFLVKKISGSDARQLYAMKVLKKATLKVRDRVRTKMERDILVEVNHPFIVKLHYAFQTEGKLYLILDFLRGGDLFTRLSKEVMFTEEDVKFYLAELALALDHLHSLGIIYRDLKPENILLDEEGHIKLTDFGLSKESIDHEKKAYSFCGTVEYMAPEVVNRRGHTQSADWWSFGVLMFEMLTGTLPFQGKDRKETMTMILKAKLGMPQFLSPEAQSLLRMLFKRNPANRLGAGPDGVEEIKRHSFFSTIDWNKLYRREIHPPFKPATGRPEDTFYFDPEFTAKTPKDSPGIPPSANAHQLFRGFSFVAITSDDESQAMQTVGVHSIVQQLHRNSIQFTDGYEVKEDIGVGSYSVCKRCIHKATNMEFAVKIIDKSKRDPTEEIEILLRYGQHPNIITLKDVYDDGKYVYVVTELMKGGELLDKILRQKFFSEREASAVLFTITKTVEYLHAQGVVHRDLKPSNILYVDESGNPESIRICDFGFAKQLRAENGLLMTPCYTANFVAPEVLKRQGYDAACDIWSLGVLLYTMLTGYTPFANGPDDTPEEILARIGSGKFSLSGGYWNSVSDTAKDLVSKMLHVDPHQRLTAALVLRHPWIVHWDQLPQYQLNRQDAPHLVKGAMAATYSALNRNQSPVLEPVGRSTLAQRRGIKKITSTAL
In experiment [19] the target is MAP kinase-interacting serine/threonine-protein kinase 1 (Homo sapiens) (UniProt Q9BUB5). In words: Binding affinity to wild-type human full length MKNK1 (M1 to L424 residues) expressed in mammalian expression system assessed as residual binding level at 1 uM by Kinomescan method relative to control. In short, it runs like this:
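Active-site-directed competition binding panel (KinomeScan) covering 468 kinases. Test agent was screened at 1 μM. The read-out is the remaining kinase signal expressed relative to a DMSO control. Scores above 35%, taken as weak binding, were not reported.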

Experiment [20] addresses Cyclin-dependent kinase 5 (Homo sapiens) (UniProt Q00535). Nature of the experiment: Binding affinity to wild-type human full length CDK5 (M1 to P292 residues) expressed in bacterial expression system assessed as residual binding level at 1 uM by Kinomescan method relative to control. In short, it runs like this:
as §1

Experiment [21] deals with Protein-tyrosine kinase 6 (Homo sapiens) (UniProt Q13882). Nature of the experiment: Binding affinity to wild-type human partial length BRK (L166 to T451 residues) expressed in bacterial expression system assessed as residual binding level at 1 uM by Kinomescan method relative to control.
Protein-tyrosine kinase 6 (Homo sapiens), sequence (Q13882 whole entry, looked up, the tested form may be a part): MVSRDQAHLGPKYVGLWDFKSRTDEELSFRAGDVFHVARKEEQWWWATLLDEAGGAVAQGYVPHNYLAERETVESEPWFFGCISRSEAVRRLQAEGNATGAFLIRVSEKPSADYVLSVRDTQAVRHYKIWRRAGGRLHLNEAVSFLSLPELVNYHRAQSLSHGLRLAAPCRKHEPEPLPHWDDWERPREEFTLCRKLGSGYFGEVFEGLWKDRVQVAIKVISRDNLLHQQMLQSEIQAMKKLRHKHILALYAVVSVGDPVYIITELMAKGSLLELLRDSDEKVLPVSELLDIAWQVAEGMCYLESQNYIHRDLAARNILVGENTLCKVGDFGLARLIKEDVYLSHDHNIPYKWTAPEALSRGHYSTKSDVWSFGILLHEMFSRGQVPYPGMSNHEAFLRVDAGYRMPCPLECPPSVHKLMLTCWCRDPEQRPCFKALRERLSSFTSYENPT

MAP kinase-interacting serine/threonine-protein kinase 1 (Homo sapiens), sequence (Q9BUB5 whole entry, looked up, the tested form may be a part): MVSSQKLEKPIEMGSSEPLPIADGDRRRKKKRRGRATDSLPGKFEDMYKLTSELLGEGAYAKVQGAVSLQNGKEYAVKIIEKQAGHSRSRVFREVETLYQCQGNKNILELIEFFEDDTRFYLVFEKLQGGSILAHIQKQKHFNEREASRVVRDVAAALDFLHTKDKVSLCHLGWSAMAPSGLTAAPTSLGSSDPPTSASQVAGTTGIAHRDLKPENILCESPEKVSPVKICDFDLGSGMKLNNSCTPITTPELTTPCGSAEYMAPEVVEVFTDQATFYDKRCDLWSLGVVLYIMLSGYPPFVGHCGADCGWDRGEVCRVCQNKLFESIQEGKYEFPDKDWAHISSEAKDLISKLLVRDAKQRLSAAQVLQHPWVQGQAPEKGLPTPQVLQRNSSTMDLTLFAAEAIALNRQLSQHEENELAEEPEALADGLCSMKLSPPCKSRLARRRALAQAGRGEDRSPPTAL
Cyclin-dependent kinase 5 (Homo sapiens), sequence (Q00535 whole entry, looked up, the tested form may be a part): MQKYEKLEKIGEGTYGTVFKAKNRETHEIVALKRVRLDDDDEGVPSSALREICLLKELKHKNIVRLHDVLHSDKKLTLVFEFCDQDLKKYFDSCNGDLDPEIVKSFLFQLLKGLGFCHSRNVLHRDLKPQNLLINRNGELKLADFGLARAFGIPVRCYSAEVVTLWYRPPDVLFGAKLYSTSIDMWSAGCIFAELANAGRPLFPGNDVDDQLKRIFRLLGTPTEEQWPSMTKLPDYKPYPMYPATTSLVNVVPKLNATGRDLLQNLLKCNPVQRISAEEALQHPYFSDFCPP
Calcium/calmodulin-dependent protein kinase type II subunit delta (Homo sapiens), sequence (Q13557 whole entry, the tested form may be a part): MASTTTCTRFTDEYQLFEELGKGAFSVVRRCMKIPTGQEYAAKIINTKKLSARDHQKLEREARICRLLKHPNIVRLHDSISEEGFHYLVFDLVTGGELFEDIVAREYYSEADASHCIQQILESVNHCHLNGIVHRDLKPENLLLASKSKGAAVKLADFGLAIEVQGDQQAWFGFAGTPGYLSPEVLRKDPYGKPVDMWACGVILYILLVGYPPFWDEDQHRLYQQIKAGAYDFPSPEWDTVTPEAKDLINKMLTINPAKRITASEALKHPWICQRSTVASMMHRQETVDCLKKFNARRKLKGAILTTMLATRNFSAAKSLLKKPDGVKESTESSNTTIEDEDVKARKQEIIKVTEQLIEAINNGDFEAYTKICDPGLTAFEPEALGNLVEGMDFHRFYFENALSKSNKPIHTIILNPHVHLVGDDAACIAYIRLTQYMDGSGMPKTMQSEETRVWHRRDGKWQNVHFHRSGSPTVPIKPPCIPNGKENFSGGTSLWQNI
Aurora kinase B (Homo sapiens), sequence (Q96GD4 whole entry, the tested form may be a part): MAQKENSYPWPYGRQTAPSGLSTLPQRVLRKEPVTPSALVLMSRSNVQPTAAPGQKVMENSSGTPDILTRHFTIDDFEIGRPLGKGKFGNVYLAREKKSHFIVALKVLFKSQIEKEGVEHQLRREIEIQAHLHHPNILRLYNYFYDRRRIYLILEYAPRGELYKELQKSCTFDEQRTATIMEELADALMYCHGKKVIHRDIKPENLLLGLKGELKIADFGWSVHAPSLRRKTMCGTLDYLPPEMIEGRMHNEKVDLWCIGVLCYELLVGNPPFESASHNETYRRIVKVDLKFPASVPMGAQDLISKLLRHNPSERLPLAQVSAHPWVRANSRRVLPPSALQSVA

Turning to `C=CC(=O)Nc1ccccc1Nc1nc(Nc2ccc(N3CCN(C)CC3)cc2)ncc1C(=O)Nc1c(C)cccc1Cl`, the Activity turned out to be 79% in experiment [1]; 100% in experiment [2]; 100% in experiment [3]; 99% in experiment [4]; 100% in [5]; 100% in [6]. Besides, the Activity in experiment [7] amounted to 100%; in [8], 100%; in experiment [9] it was 100%; in experiment [10], 100%; in experiment [11], 100%; in experiment [12], 72%. Also, the Activity in experiment [13] was 100%; in experiment [14] it was 62%; in [15], 100%; in [16] it was 100%; in experiment [17] it was 5.1%; in experiment [18], 100%. The Activity was 92% in experiment [19], 100% in experiment [20] and 100% in experiment [21].

(Values after ChEMBL document CHEMBL4354843, “Structure-Based Design of a Potent and Selective Covalent Inhibitor for SRC Kinase That Targets a P-Loop Cysteine” (J Med Chem, 2020).)
